Source: ChEMBL document CHEMBL1135602 (J Med Chem, 2002)
Activity calls are given as the source filed them. The calls are words filed in the database; no cut-off is given here.

Legend:
[1] = tested on: BC; test: Cytotoxicity against human breast cancer cells.; assay type: functional, cell-based
[2] = tested on: Vero; test: Cytotoxicity by the selective inhibition against African green monkey kidney […] (vero cells).; assay type: functional, cell-based; conditions: Chlorocebus sabaeus
[3] = target: T1, Dihydrofolate reductase (Homo sapiens) (UniProt P00374); test: Cytotoxicity by selective inhibition against human dihydrofolate reductase (DHFR);NA is no inhibition
T1 sequence (whole entry): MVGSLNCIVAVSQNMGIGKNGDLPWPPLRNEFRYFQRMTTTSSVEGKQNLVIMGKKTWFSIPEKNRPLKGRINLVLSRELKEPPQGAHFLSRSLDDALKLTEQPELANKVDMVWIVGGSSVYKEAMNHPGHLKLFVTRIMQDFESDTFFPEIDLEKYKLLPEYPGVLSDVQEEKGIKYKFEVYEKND

[4] = tested on: KB; test: Cytotoxicity against human epidermoid carcinoma KB cell.; assay type: functional, cell-based
[5] = tested on: Plasmodium falciparum; test: IC50 ratio against Plasmodium falciparum K1CB1/TM4; assay type: functional
[6] = tested on: Bifunctional dihydrofolate reductase-thymidylate synthase (Plasmodium falciparum K1), P13922 [UNDEFINED MUTATION]; test: Ratio of Inhibition of the S108N mutant of dihydrofolate reductase (DHFR) to inhibition of wild type dihydrofolate reductase.
Chain of Bifunctional dihydrofolate reductase-thymidylate synthase (Plasmodium falciparum K1), P13922 [UNDEFINED MUTATION] (P13922 whole entry, looked up, stated change not applied): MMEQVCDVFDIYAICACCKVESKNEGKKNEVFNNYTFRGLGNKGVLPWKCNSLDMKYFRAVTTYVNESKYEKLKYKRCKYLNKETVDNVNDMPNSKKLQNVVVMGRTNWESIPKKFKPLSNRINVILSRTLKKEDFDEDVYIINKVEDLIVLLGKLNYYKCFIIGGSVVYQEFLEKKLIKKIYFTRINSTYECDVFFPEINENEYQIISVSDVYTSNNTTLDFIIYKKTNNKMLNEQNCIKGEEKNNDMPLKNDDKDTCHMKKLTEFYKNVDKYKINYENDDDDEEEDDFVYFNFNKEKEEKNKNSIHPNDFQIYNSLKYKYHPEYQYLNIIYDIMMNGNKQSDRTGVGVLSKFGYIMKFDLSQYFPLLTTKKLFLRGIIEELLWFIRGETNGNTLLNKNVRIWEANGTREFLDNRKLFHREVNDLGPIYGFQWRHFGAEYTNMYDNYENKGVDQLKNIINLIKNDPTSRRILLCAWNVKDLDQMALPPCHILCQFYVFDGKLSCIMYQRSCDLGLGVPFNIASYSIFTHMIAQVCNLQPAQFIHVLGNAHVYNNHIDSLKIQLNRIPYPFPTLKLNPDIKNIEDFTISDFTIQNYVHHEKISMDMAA

[7] = Safety ratio is cytotoxicity to KB cells/IC50 TM4.; assay type: toxicity, cell-based; conditions: human, KB cells (epidermoid carcinoma); read-out: Safety ratio
In short: (§1)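 Ratio of the cytotoxicity IC50 (KB or BC cells, Skehan protocol) to the antiplasmodial IC50 against TM4/8.2 (wild-type DHFR). […] Label was added after 24 h and cultures ran a further 18-24 h.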

[8] = Safety ratio is cytotoxicity to KB cells/IC50 K1.; assay type: toxicity, cell-based; conditions: human, KB cells (epidermoid carcinoma); read-out: Safety ratio
In short: (§2)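 Ratio of the cytotoxicity IC50 (vero, KB or BC cells, Skehan protocol) to the antiplasmodial IC50 against K1CB1 (C59R+S108N DHFR). […] Label was added at 24 h and cultures ran a further 18-24 h. Final DMSO was 0.1%.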

[9] = Safety ratio is cytotoxicity to BC cells/IC50 TM4.; assay type: toxicity, cell-based; conditions: human, BC cells (breast cancer); read-out: Safety ratio; in short: as §1
[10] = tested on: Plasmodium falciparum; test: Safety ratio as cytotoxicity in vero cells relative to IC50 TM4; assay type: functional
[11] = Safety ratio is cytotoxicity to vero cells/IC50 K1.; assay type: toxicity, cell-based; conditions: monkey, read-out: Safety ratio; in short: as §2
[12] = target: Bifunctional dihydrofolate reductase-thymidylate synthase (Plasmodium falciparum K1) (UniProt P13922); test: Inhibition of Plasmodium falciparum wild-type dihydrofolate reductase (DHFR) relative to Pyrimethamine.
Chain of Bifunctional dihydrofolate reductase-thymidylate synthase (Plasmodium falciparum K1) (P13922 whole entry, looked up): as the sequence (P13922 whole entry, looked up, stated change not applied) above

[13] = target: Bifunctional dihydrofolate reductase-thymidylate synthase (Plasmodium falciparum K1, UniProt P13922, S108N); test: Inhibition of the S108N mutant of dihydrofolate reductase (DHFR)
Chain of Bifunctional dihydrofolate reductase-thymidylate synthase (Plasmodium falciparum K1, UniProt P13922, S108N) (P13922 whole entry, looked up, stated change not applied): as above
In short: (§3)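 Assay at 25 °C: 50 mM TES pH 7.0, 75 mM β-mercaptoethanol, 1 mg/mL BSA, 100 µM H2folate and 100 µM NADPH. NADPH oxidation followed at 340 nm. Ki derived from IC50 as Ki(1+[S]/Km), assuming competitive inhibition.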

[14] = tested on: Plasmodium falciparum; test: In vitro antiplasmodial activity (IC50) against Plasmodium falciparum wtTM4/8.2; assay type: functional, organism-based
[15] = target: Bifunctional dihydrofolate reductase-thymidylate synthase (Plasmodium falciparum K1, UniProt P13922); test: Inhibition of the C59R+S108N mutant of dihydrofolate reductase (DHFR); in short: as §3
Chain of Bifunctional dihydrofolate reductase-thymidylate synthase (Plasmodium falciparum K1, UniProt P13922) (P13922 whole entry): as the sequence (P13922 whole entry, looked up, stated change not applied) above

[16] = tested on: Bifunctional dihydrofolate reductase-thymidylate synthase (Plasmodium falciparum K1), P13922 [UNDEFINED MUTATION]; test: Ratio of Inhibition of the C59R+S108N mutant of dihydrofolate reductase (DHFR) to inhibition of wild type dihydrofolate reductase.
[17] = Safety ratio is cytotoxicity to BC cells/IC50 K1.; assay type: toxicity, cell-based; conditions: human, BC cells (breast cancer); read-out: Safety ratio; in short: as §2
[18] = target: Bifunctional dihydrofolate reductase-thymidylate synthase (Plasmodium falciparum K1) (UniProt P13922); test: Inhibition of S108N mutant dihydrofolate reductase (DHFR)relative to Tmp
In short: (§4)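 Assayed at 25 °C in 50 mM TES pH 7.0, 75 mM β-mercaptoethanol, 1 mg/mL BSA, with 100 µM H2folate and 100 µM NADPH. A340 was followed. Ki was derived from IC50 = Ki(1+[S]/Km), assuming competitive inhibition.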

[19] = target: Bifunctional dihydrofolate reductase-thymidylate synthase (Plasmodium falciparum K1) (UniProt P13922); test: Inhibition of the C59R+S108N mutant of dihydrofolate reductase (DHFR)relative to Tmp; in short: as §4
[20] = Safety ratio is cytotoxicity to KB cells/IC50 K1; assay type: toxicity, cell-based; conditions: human, KB cells (epidermoid carcinoma); read-out: Safety ratio
In short: (§5)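 Safety ratio is the mammalian-cell cytotoxicity IC50 (vero, KB or BC cells) divided by the antiplasmodial IC50 against P. falciparum K1CB1 (C59R+S108N DHFR). Parasites were grown in human erythrocytes (1.5% suspension, 1-2% parasitemia) at 37 °C, 3% CO2, with drug dilutions at 0.1% DMSO final. After 24 h, [3H]hypoxanthine was added for a further 18-24 h. IC50 came from sigmoidal incorporation curves.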

[21] = target: Bifunctional dihydrofolate reductase-thymidylate synthase (Plasmodium falciparum K1) (UniProt P13922); test: Inhibition of the wild-type dihydrofolate reductase (DHFR) relative to Tmp; in short: as §4
[22] = Safety ratio is cytotoxicity to BC cells/IC50 K1; assay type: toxicity, cell-based; conditions: human, BC cells (breast cancer); read-out: Safety ratio; in short: as §5
[23] = target: Bifunctional dihydrofolate reductase-thymidylate synthase (Plasmodium falciparum K1) (UniProt P13922); test: (§6) Inhibition of the wild-type dihydrofolate reductase (DHFR) relative to Pyr.; in short: as §4
[24] = target: Bifunctional dihydrofolate reductase-thymidylate synthase (Plasmodium falciparum K1) (UniProt P13922); test: Inhibition of the C59R+S108N mutant of dihydrofolate reductase (DHFR) relative to Pyr.; in short: as §4
[25] = tested on: Plasmodium falciparum; test: Relative antiplasmodial activity (IC50) compared to Pyr against Plasmodium falciparum K1CB1 DHFR double-mutant (C59R/S108N); assay type: functional
[26] = tested on: Plasmodium falciparum; test: In vitro relative antiplasmodial activity (IC50) compared to Pyr against Plasmodium falciparum TM4/8.2 wild-type; assay type: functional
[27] = target: Bifunctional dihydrofolate reductase-thymidylate synthase (Plasmodium falciparum K1) (UniProt P13922); test: Inhibition of the S108N mutant of dihydrofolate reductase (DHFR) relative to Pyr.; in short: as §4
[28] = target: Bifunctional dihydrofolate reductase-thymidylate synthase (Plasmodium falciparum K1) (UniProt P13922); test: as §6; in short: as §4; remark: listed apart in the source
[29] = Safety ratio is cytotoxicity to vero cells/IC50 KI.; assay type: toxicity, cell-based; conditions: monkey, read-out: Safety ratio; in short: as §5
[30] = target: T2, Dihydrofolate reductase (Homo sapiens, UniProt P00374); test: Cytotoxicity by selective inhibition against human dihydrofolate reductase (DHFR).
T2 sequence (P00374 whole entry): T1 sequence (whole entry)

| Compound | IC50 [1] | IC50 [2] | IC50 [4] | Ratio [5] | Ratio [6] | selectivity ratio [7] | selectivity ratio [8] | selectivity ratio [9] | Safety ratio [10] | selectivity ratio [11] | Ki [13] | IC50 [14] | Ki [15] | Ratio [16] | Relative activity [23] | Relative activity [24] | Relative activity [25] | Relative activity [26] | Relative activity [27] | also measured |
| --- | --- | --- | --- | --- | --- | --- | --- | --- | --- | --- | --- | --- | --- | --- | --- | --- | --- | --- | --- | --- |
| CCCOc1cc(Cc2cnc(N)nc2N)ccc1OCc1cc(OC)c(OC)c(OC)c1 | 56000 nM | 13000 nM | 180000 nM |  |  |  |  |  |  |  |  |  |  |  |  |  |  |  |  | NI [3]: inactive |
| Nc1nc(N)c(-c2ccccc2)c(CCCc2ccccc2)n1 | > 500000 nM | > 50000 nM | > 500000 nM | 11.5 | 1.8 | > 2500 | > 217 | > 2500 | >250 | > 22 | 0.9 nM | 200 nM | 2.4 nM | 4.8 |  |  |  |  |  | NI [3]: inactive; Relative activity [12]: 0.9; selectivity ratio [17]: > 217 |
| COc1cc(Cc2cnc(N)nc2N)ccc1OCCCc1ccccc1 | 32000 nM | 200000 nM | 72000 nM | 3.9 | 14.8 | 24 |  | 11 | 67 | 17 | 26.6 nM | 3000 nM | 44.2 nM | 24.5 |  |  |  |  |  | Relative activity [18]: 0.2; Relative activity [19]: 0.2; selectivity ratio [20]: 6; Relative activity [21]: 0.2; selectivity ratio [22]: 2.7 |
| CCc1nc(N)nc(N)c1-c1ccc(-c2ccccc2)cc1 |  |  |  | 0.3 | 2.2 |  |  |  |  |  | 421 nM | 13100 nM | 730 nM | 3.9 | 313 | 13.5 | 0.1 | 163.8 | 14.7 |  |
| CCc1nc(N)nc(N)c1-c1ccc(C)cc1 |  |  |  | 127 | 26.5 |  |  |  |  |  | 10.6 nM | 100 nM | 14.7 nM | 36.8 | 0.7 | 0.3 | 0.4 | 1.2 | 0.4 |  |
| CCOc1cc(Cc2cnc(N)nc2N)ccc1OCc1cc(OC)c(OC)c(OC)c1 | 139000 nM | 34000 nM | 102000 nM |  |  |  |  |  |  |  |  |  |  |  |  |  |  |  |  | NI [3]: inactive |
| CCc1nc(N)nc(N)c1-c1ccc(Br)cc1 |  |  |  | 500 | 105 |  |  |  |  |  | 31.5 nM | 50 nM | 44.3 nM | 148 | 0.5 | 0.8 | 0.8 | 0.6 |  | Relative activity [28]: 1.1 |
| Nc1nc(N)c(-c2cccc(Cl)c2)c(CCOCCCOc2ccccc2)n1 | 6100 nM | 15000 nM | 8100 nM | 8.3 | 4.5 | 20 | 2.5 | 15 | 38 | 4.5 | 1.8 nM | 400 nM | 1.9 nM | 4.7 |  |  |  |  |  | Relative activity [12]: 0.7; selectivity ratio [22]: 1.8 |
| CCc1nc(N)nc(N)c1-c1ccc(C(C)(C)C)cc1 | 56000 nM | 100000 nM | 87000 nM | 6.5 | 110 | 145 | 22 | 93.3 | 172 |  | 66.2 nM | 600 nM | 127 nM | 212 | 1 | 2.4 | 0.1 | 7.5 | 2.3 | selectivity ratio [29]: 26; selectivity ratio [17]: 14.4 |
| CCc1nc(N)nc(N)c1-c1ccccc1 | > 500000 nM | 320000 nM | > 500000 nM | 4.7 | 2 | > 714 | > 151 | > 714 | 444 | 96 | 4.5 nM | 700 nM | 8.7 nM | 3.8 | 3.8 |  | 0.1 | 8.7 | 0.2 | selectivity ratio [17]: > 151 |
| COc1ccc(CCCc2nc(N)nc(N)c2-c2cccc(Cl)c2)cc1 | > 500000 nM | 3000 nM | 15000 nM | 6.8 | 1.8 |  |  |  |  |  | 4 nM | 400 nM | 6 nM | 2.7 |  |  |  |  |  | Relative activity [12]: 3.7; Ki [30]: > 5000 nM |
| COc1cc(COc2cc(Cc3cnc(N)nc3N)ccc2OCc2ccccc2)cc(OC)c1OC |  |  |  | 0.9 | 2.5 |  |  |  |  |  | 180 nM | 19000 nM | 503 nM | 41.5 |  |  |  |  |  | Relative activity [18]: 1.4; Relative activity [19]: 2.1; Relative activity [21]: 1.2 |
